Test results from ChEMBL document CHEMBL4342481, “Spiro-oxindole Piperidines and 3-(Azetidin-3-yl)-1H-benzimidazol-2-ones as mGlu2 Receptor PAMs” (ACS Med Chem Lett, 2020).

Key:
[1] = Positive allosteric modulation of mGlu2 receptor in CHO cell membranes preincubated for 30 mins in presence of 4 uM glutamate followed by [35S]GTPgammaS addition and measured after 30 mins by scintillation counting analysis; design: species or system Cricetulus griseus
In short: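 No absolute EC50 was given where the concentration–response curve reached no clear upper plateau.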

CHO [2] = assay: Positive allosteric modulation of mGlu2 receptor in CHO cell membranes preincubated for 30 mins in presence of 4 uM glutamate followed by [35S]GTPgammaS addition and measured after 30 mins by scintillation counting analysis relative to control; settings: Cricetulus griseus
In short: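 EMAX is the % response, given as the median of at least two experiments with standard deviation.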

CHO [3] = assay: Positive allosteric modulation of mGlu2 receptor in CHO cell membranes at 1 uM preincubated for 30 mins in presence of 4 uM glutamate followed by [35S]GTPgammaS addition and measured after 30 mins by scintillation counting analysis; settings: Cricetulus griseus
[4] = Stability in human liver microsomes assessed as percentage of compound metabolized at 5 uM after 15 mins; format: ADME, Microsome; settings: for metabolised at 0.25 h, 5 µM: liver microsomes, read-out: Drug metabolism
[5] = Stability in rat liver microsomes assessed as percentage of compound metabolized at 5 uM after 15 mins; format: ADME, Microsome; settings: for metabolised at 0.25 h, 5 µM: liver microsomes, read-out: Drug metabolism
[6] = Brain to plasma permeability coefficient, Kp in Sprague-Dawley rat at 10 mg/kg, po after 2 hrs; format: ADME, organism-based
In short: (§1)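 Single oral dose to male Sprague–Dawley rats (n = 1), given as a suspension in 20% HP-β-CD at pH 7, at 10 or 30 mg/kg. Plasma (ng/mL) and brain (ng/g) levels were taken at 2 and 4 h. Kp is the brain/plasma partition coefficient at 2 h.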

[7] = Drug level in Sprague-Dawley rat plasma at 10 mg/kg, po after 2 hrs; format: ADME, organism-based; in short: as §1
[8] = Drug level in Sprague-Dawley rat plasma at 10 mg/kg, po after 4 hrs; format: ADME, organism-based; in short: as §1
[9] = Drug concentration in Sprague-Dawley rat brain at 10 mg/kg, po after 2 hrs; format: ADME, organism-based; settings: read-out: Drug uptake; in short: as §1
[10] = Drug concentration in Sprague-Dawley rat brain at 10 mg/kg, po after 4 hrs; format: ADME, organism-based; settings: for concentration at 4 h: Sprague-Dawley, brain, read-out: Drug uptake; in short: as §1
[11] = Brain to plasma permeability coefficient, Kp in Sprague-Dawley rat at 30 mg/kg, po after 2 hrs; format: ADME, organism-based; in short: as §1
[12] = Drug level in Sprague-Dawley rat plasma at 30 mg/kg, po after 2 hrs; format: ADME, organism-based; in short: as §1
[13] = Drug level in Sprague-Dawley rat plasma at 30 mg/kg, po after 4 hrs; format: ADME, organism-based; in short: as §1
[14] = Drug concentration in Sprague-Dawley rat brain at 30 mg/kg, po after 2 hrs; format: ADME, organism-based; settings: read-out: Drug uptake; in short: as §1
[15] = Drug concentration in Sprague-Dawley rat brain at 30 mg/kg, po after 4 hrs; format: ADME, organism-based; settings: read-out: Drug uptake; in short: as §1
MDR1 [16] = assay: Efflux ratio of permeability in pig LLC-PK1 cells transfected with MDR1; format: ADME, cell-based, Sus scrofa
MDR1 [17] = assay: Permeability in pig LLC-PK1 cells transfected with MDR1 gene; format: ADME, cell-based, Sus scrofa; settings: read-out: permeability
[18] = molecular target: Adenosine receptor A2b (Homo sapiens) (UniProt P29275); assay: Displacement of radioligand from human adenosine A2B receptor
Sequence of Adenosine receptor A2b (Homo sapiens) (P29275 whole entry, looked up): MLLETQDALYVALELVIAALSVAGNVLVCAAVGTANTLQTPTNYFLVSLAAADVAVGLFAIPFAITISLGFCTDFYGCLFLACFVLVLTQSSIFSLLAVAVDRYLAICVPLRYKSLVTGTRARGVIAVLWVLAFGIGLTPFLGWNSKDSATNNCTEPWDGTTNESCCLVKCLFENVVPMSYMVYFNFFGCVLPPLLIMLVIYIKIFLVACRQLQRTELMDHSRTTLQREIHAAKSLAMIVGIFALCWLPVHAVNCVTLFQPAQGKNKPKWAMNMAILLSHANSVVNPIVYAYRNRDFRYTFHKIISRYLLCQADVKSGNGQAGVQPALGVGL

[19] = microsomes, 0.25 h, 5 µM, BLD = below limit of detection

Compound | EC50 [1] [nM] | Emax (CHO [2]) [%] | Activity (CHO [3]) [%] | metabolised at 0.25 h, 5 µM [4] [%] | metabolised at 0.25 h, 5 µM [5] [%] | also measured
O=C1Nc2ccc(C3CC3)cc2C12CCN(c1ccc(Cl)nn1)CC2 | 630 | 169 | 105 | 45 | 100 | 
CCOc1cc(N2CCC3(CC2)C(=O)Nc2ccc(Br)cc23)nnc1Cl | 210 | 380 | 203 | 11 | 58 | Kp at 2 h [6]: 0.37; concentration at 2 h [7]: 49 ng/mL; concentration at 4 h [8]: 17 ng/mL; concentration at 2 h [9]: 18 ng/g; Drug uptake ([10]; in vivo, 4 h, BLD = below limit of detection): Bld
FC(F)(F)c1cccc(C2CCN(c3ccc(Cl)nn3)CC2)c1 | 2290 | 128 |  |  |  | 
CCNc1cc(N2CC(n3c(=O)[nH]c4ccc(Br)cc43)C2)nnc1Cl | 230 | 241 |  | 9 | 26 | Kp at 2 h [6]: 0.07; concentration at 2 h [7]: 254 ng/mL; concentration at 4 h [8]: 416 ng/mL; concentration at 2 h [9]: 18 ng/g; concentration at 4 h [10]: 18 ng/g
O=C1Nc2c(Br)cccc2C12CCN(c1ccc(Cl)nn1)CC2 | 3090 | 65 | 9 |  |  | 
O=C1Nc2cc(Br)ccc2C12CCN(c1ccc(Cl)nn1)CC2 |  | 183 | 76 |  |  | 
O=C1Nc2ccc(Br)cc2C12CCN(c1ccc(C(F)(F)F)nn1)CC2 | 400 | 53 | 46 | 4 | 20 | 
Cc1ccc(N2CCC3(CC2)C(=O)Nc2ccc(Br)cc23)nn1 |  | 228 | 36 | 17 | 69 | 
CCOc1cc(N2CC(n3c(=O)[nH]c4cc(C(F)(F)F)ccc43)C2)ncc1Cl | 80 | 218 |  | 4 | 12 | Kp at 2 h [11]: 0.14; concentration at 2 h [12]: 2660 ng/mL; concentration at 4 h [13]: 5090 ng/mL; concentration at 2 h [14]: 371 ng/g; concentration at 4 h [15]: 996 ng/g; efflux ratio (MDR1 [16]): 1.24; Papp (MDR1 [17]): 9 ×10⁻⁶ cm/s
CCOc1ccc(N2CCC3(CC2)C(=O)Nc2ccc(Br)cc23)nn1 | > 10000 | 52 | 5 | 7 | 31 | 
O=C1Nc2ccc(F)cc2C12CCN(c1ccc(Cl)nn1)CC2 |  | 184 | 31 | 11 | 57 | 
O=C1Nc2cccc(Br)c2C12CCN(c1ccc(Cl)nn1)CC2 |  | 108 | 31 |  |  | 
CCOc1cc(N2CCC3(CC2)C(=O)Nc2ccc(Br)cc23)nnc1C(F)(F)F | 130 | 216 | 160 | 9 | 43 | Kp at 2 h [6]: 1.4; concentration at 2 h [7]: 260 ng/mL; concentration at 4 h [8]: 220 ng/mL; concentration at 2 h [9]: 310 ng/g; concentration at 4 h [10]: 290 ng/g; IC50 [18]: 790 nM
CCNc1cc(N2CCC3(CC2)C(=O)Nc2ccc(Br)cc23)nnc1Cl | 240 | 394 | 263 | 8 | 65 | 
O=C1Nc2ccccc2C12CCN(c1ccc(Cl)nn1)CC2 |  | 217 | 24 | 45 | 95 | 
CCOc1cc(N2CC(n3c(=O)[nH]c4ccccc43)C2)ncc1Cl | 270 | 259 |  | 15 | 46 | Kp at 2 h [11]: 0.36; concentration at 2 h [12]: 5770 ng/mL; concentration at 4 h [13]: 5780 ng/mL; concentration at 2 h [14]: 2050 ng/g; concentration at 4 h [15]: 2370 ng/g; efflux ratio (MDR1 [16]): 1.18; Papp (MDR1 [17]): 13 ×10⁻⁶ cm/s
O=C1Nc2ccc(Br)cc2C12CCN(c1cccnn1)CC2 |  | 141 | 7 |  |  | 
CCNc1cc(N2CC(n3c(=O)[nH]c4ccccc43)C2)ncc1Cl | 120 | 381 |  | 27 | 88 | 
CCNc1cc(N2CC(n3c(=O)[nH]c4ccccc43)C2)nnc1Cl | 280 | 291 |  | 0 | 23 | Kp at 2 h [11]: 0.03; concentration at 2 h [12]: 1480 ng/mL; concentration at 4 h [13]: 842 ng/mL; concentration at 2 h [14]: 48 ng/g; concentration at 4 h [15]: 31 ng/g
CC(C)(C)OC(=O)N1CCC2(CC1)C(=O)Nc1ccc(Br)cc12 | 10000 | 120 |  |  |  | 
O=C1Nc2ccc(Br)cc2C12CCN(c1ccc(Cl)nn1)CC2 | 1020 | 232 | 100 | 8 | 25 | 
CCOc1nc(N2CC(n3c(=O)[nH]c4cc(C(F)(F)F)ccc43)C2)ncc1Cl | 150 | 220 |  |  |  | Drug metabolism [4, 19]: Bld; Drug metabolism [5, 19]: Bld
O=C1Nc2ccc(Cl)cc2C12CCN(c1ccc(Cl)nn1)CC2 | 1000 | 187 | 80 | 8 | 76 | 
